How the values were obtained:
[1] = molecular target: T1, Cathepsin B (Homo sapiens, UniProt P07858); experiment: Prodrug release assessed as cathepsin B (unknown origin)-mediated cleavage of GFLG peptide of parent compound by measuring formation of 7-ethyl-10-hydroxycamptothecin at 37 degreeC in presence of cathepsin B inhibitor CA-074 Me by fluorescence spectroscopy; format: ADME
[2] = molecular target: T1, Cathepsin B; experiment: Prodrug release assessed as cathepsin B (unknown origin)-mediated cleavage of GFLG peptide of parent compound by measuring formation of 7-ethyl-10-hydroxycamptothecin at 37 degreeC by fluorescence spectroscopy; format: ADME
Summary of the method: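 The conjugate was incubated with cathepsin B at 37 °C, alongside an enzyme-free control. Release of free SN38 was followed as the rise in fluorescence over time (λex 365 nm, λem 540 nm).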

[3] = molecular target: T1, Cathepsin B; experiment: Prodrug release assessed as cathepsin B (unknown origin)-mediated cleavage of GFLG peptide of parent compound by measuring retention time of 7-ethyl-10-hydroxycamptothecin by RP-HPLC analysis/mass spectrometry; format: ADME
Summary of the method: (§1)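 The cathepsin B digest of the conjugate was analysed by analytical RP-HPLC with mass spectrometry. Cleavage products were assigned from their retention times and [M+H]+ or [M+Na]+ ions.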

[4] = molecular target: T1, Cathepsin B; experiment: Prodrug release assessed as cathepsin B (unknown origin)-mediated cleavage of parent compound by measuring retention time of folic acid linked-glycyl-hydroxypehylalanine by RP-HPLC analysis/mass spectrometry; format: ADME; summary of the method: as §1
[5] = molecular target: T1, Cathepsin B; experiment: Prodrug release assessed as cathepsin B (unknown origin)-mediated cleavage of parent compound by measuring retention time of cyclic dipeptide matography-mass spectrometry; format: ADME
[6] = Drug uptake in folate receptor negative human A549 cells assessed as accumulation of compound in lysosomes by measuring fluorescence intensity at 5 uM incubated for 24 hrs by Hoechst 33342 staining based confocal microscopy; format: ADME, cell-based; conditions: a549, 24 h
Summary of the method: (§2)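 Cells were incubated with 5 μM conjugate for 24 h. Nuclei were counterstained with Hoechst 33342 (1 μg/mL). Cellular fluorescence and its localisation were imaged by confocal microscopy.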

[7] = Drug uptake in folate receptor negative human 16HBE cells assessed as accumulation of compound at 5 uM incubated for 24 hrs by Hoechst 33342 staining based confocal microscopy; format: ADME, cell-based; conditions: 16hbe14o-; summary of the method: as §2
[8] = molecular target: T1, Cathepsin B; experiment: Prodrug release in FR-overexpressing human SKHEP1 cells assessed as cathepsin B-mediated 7-ethyl-10-hydroxycamptothecin accumulation in nucleus at 5 uM preincubated with cathepsin B inhibitor CA-074 Me for 24 hrs followed by compound treatment for 24 hrs by Hoechst 33342 staining based confocal microscopy; format: ADME, cell-based; conditions: sk-hep1, 24 h
Summary of the method: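 SK-Hep-1 cells were pretreated with 20 μM CA-074 Me (cathepsin B inhibitor) for 24 h, then given 5 μM conjugate for 24 h. Nuclei were stained with Hoechst 33342 (1 μg/mL), and cells were imaged by confocal microscopy.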

[9] = molecular target: T1, Cathepsin B; experiment: Prodrug release in FR-overexpressing human SKHEP1 cells assessed as cathepsin B-mediated 7-ethyl-10-hydroxycamptothecin accumulation in nucleus at 5 uM incubated for 24 hrs by Hoechst 33342 staining based confocal microscopy; format: ADME, cell-based; conditions: sk-hep1, 24 h; summary of the method: as §2
[10] = tested on: SK-HEP1; experiment: Cytotoxicity against FR-positive human SKHEP1 cells assessed as reduction in cell viability measured after 72 hrs by MTT assay; format: functional, cell-based; conditions: SK-HEP1, 72 h
Summary of the method: (§3)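 Cancer or normal human cells were exposed to a range of concentrations for 72 h. Viability was read by MTT assay. IC50 was derived from the concentration–response curves, and percent viability loss was taken at 20 μM.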

[11] = tested on: HeLa; experiment: Cytotoxicity against FR-positive human HeLa cells assessed as reduction in cell viability measured after 72 hrs by MTT assay; format: functional, cell-based; summary of the method: as §3
[12] = tested on: SiHa; experiment: Cytotoxicity against FR-positive human SiHa cells assessed as reduction in cell viability measured after 72 hrs by MTT assay; format: functional, cell-based; summary of the method: as §3
[13] = tested on: A549; experiment: Cytotoxicity against FR-negative human A549 cells assessed as reduction in cell viability at 20 uM measured after 72 hrs by MTT assay relative to control; format: functional; conditions: A549, 72 h; summary of the method: as §3
[14] = Cytotoxicity against human 16HBE cells assessed as reduction in cell viability at 20 uM measured after 72 hrs by MTT assay relative to control; format: cell-based; conditions: 16HBE (16HBE14o-) cells, read-out: INH; summary of the method: as §3
[15] = Retention time of the compound by RP-HPLC analysis/mass spectrometry; format: physicochemical
[16] = molecular target: T1, Cathepsin B; experiment: Prodrug release in FR-overexpressing human SKHEP1 cells assessed as cathepsin B-mediated 7-ethyl-10-hydroxycamptothecin accumulation in nucleus at 5 uM preincubated with folic acid for 1 hr followed by compound treatment for 24 hrs by Hoechst 33342 staining based confocal microscopy; format: ADME, cell-based; conditions: sk-hep1, 24 h
Summary of the method: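 SK-Hep-1 cells were pre-exposed to 3 mM free folic acid for 1 h to block the folate receptor, then given 5 μM conjugate for 24 h. Hoechst 33342 (1 μg/mL) was used as the nuclear stain, with confocal microscopy read-out.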

[17] = tested on: 16HBE14o-; experiment: Cytotoxicity against human 16HBE cells assessed as reduction in cell viability measured after 72 hrs by MTT assay; format: cell-based
[18] = tested on: A549; experiment: Cytotoxicity against FR-negative human A549 cells assessed as reduction in cell viability measured after 72 hrs by MTT assay; format: functional, cell-based; conditions: A549, 72 h

SMILES | Drug metabolism [1] | Drug metabolism [2] | Retention_time [3] [min] | Retention_time [4] [min] | Retention_time [5] [min] | Drug uptake [6] | Drug uptake [7] | Drug metabolism [8] | Drug metabolism [9] | IC50 [10] [nM] | IC50 [11] [nM] | IC50 [12] [nM] | inhibition at 20 µM [13] [%] | cytotoxicity at 72 h, 20 µM [14] [%] | Retention_time [15] [min] | Drug metabolism [16] | IC50 [17] [nM] | IC50 [18] [nM]
CCc1c2c(nc3ccc(OCc4ccc(NC(=O)CNC(=O)[C@H](CC(C)C)NC(=O)[C@H](Cc5ccccc5)NC(=O)CNC(=O)COCCOCCOCCOCc5cn(CCOCCOCCOCCNC(=O)CC[C@H](NC(=O)c6ccc(NCc7cnc8nc(N)[nH]c(=O)c8n7)cc6)C(=O)O)nn5)cc4)cc13)-c1cc3c(c(=O)n1C2)COC(=O)[C@]3(O)CC | Metabolite_Notdetected | Metabolite_Detected | 23.6 | 21.4 | 34 | Not Active | Not Active | Metabolite_Notdetected | Metabolite_Detected | 2000 to 3000 | 2000 to 3000 | 2000 to 3000 | 51 | 24 | 26.4 | Metabolite_Notdetected |  | 
CCc1c2c(nc3ccc(O)cc13)-c1cc3c(c(=O)n1C2)COC(=O)[C@]3(O)CC [7-ETHYL-10-HYDROXYCAMPTOTHECIN] |  |  |  |  |  |  |  |  |  | 300 to 1000 | 300 to 1000 | 300 to 1000 |  |  |  |  | 300 to 1000 | 300 to 1000

From ChEMBL document CHEMBL4622987, “Folate Receptor Targeting and Cathepsin B-Sensitive Drug Delivery System for Selective Cancer Cell Death and Imaging” (ACS Med Chem Lett, 2020)
